Screens (PubChem BioAssay)
KCNQ1 act: potentiators or activators of human KCNQ1 potassium channel; P51787; CHO-K1 KCNQ1, thallium flux FluxOR fluorescence; active compounds read high; B-score at 10 µM; 310,000 tested, 0.35% active; AID 2648;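 active = fluorescence ratio B-score, a plate-corrected score, at least three library SD, with initial intensity B-score within 5 SD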
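Medium – assay buffer, equal DMSO in all wells · Material – CHO-K1 cell line with stable KCNQ1 potassium channel expression · Signal – kinetic FluxOR thallium fluorescence, 10-s 1-Hz baseline, 110-s post-stimulus read · Compound – single concentration per compound, DMSO matched to controls · Schedule – 37 °C overnight plating, 90-min dark dye load, 20-min compound pretreatment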
hERG rescue: shields human hERG channel from block by proarrhythmic agents. 310,000 tested, 0.51% active. AID 1511. CHO-hERG, FluxOR thallium flux, dofetilide IC70 present. activation (rescue from dofetilide block), less the hit threshold, % at 10 µM;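 active = activation above the mean of controls blocked by dofetilide plus 5 SD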;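 note: thallium influx through hERG after potassium depolarization seen as dye fluorescence rise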
KCNK3 inh: human KCNK3 channel inhibition, primary screen; CHO-KCNK3 thallium flux, FluxOR fluorescence; active compounds read low; B-score at 10 µM; 340,000 tested, 0.84% active; AID 602410;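 active = B-score under library mean minus 4 SD, starting fluorescence ratio at most library mean plus 5 SD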;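 note: more negative B-score means stronger inhibition of thallium flux through KCNK3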
KCNK9 block: inhibitors of human KCNK9 two-pore domain potassium channel; Q9NPC2; HEK293 KCNK9, FluxOR thallium flux fluorescence; active compounds read low; B-score at 10 µM; 310,000 tested, 1.2% active;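 active = ratio B-score over 3 SD below the library mean, with starting fluorescence within 5 SD of its mean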;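 note: negative B-score means less thallium flux so channel inhibition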
KCNQ1 block: blocks the human KCNQ1 potassium channel; CHO-K1 KCNQ1, FluxOR thallium flux fluorescence; active compounds read high; B-score at 10 µM; 310,000 tested, 1.3% active;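 active = compounds whose thallium flux B-score, printed positive for inhibition, exceeds three library SD while starting fluorescence stays within three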;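 note: channel opened by potassium depolarization with thallium stimulus after 20 min compound exposure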
KCNK9 block conf: human KCNK9 inhibitor confirmation; HEK293 KCNK9 cells, FluxOR thallium flux fluorescence; AID 492992; 4,900 tested, 43% active; inhibition, % at 10 µM; shares compounds with KCNK9 block;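 active = thallium signal inhibited by more than 5 SD of the compound-free buffer control wells, on both duplicate plates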;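 note: 0% = assay buffer control wells without compound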
Kir2-1 spec: tests whether KCNK9 modulators also affect mouse Kir2.1 | 4,900 tested, 4% active | shares compounds with KCNK9 block | inhibition, % at 10 µM | Kir2.1 cells, FluxOR thallium flux fluorescence;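 active = thallium signal drop more than 5 SD beyond the mean of the no-compound control wells, seen in both duplicate plates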;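 note: signal is fluorescence rise after thallium addition divided by baseline fluorescence; plate controls were assay buffer only for no effect and full block by chlorpromazine control for full effect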
Target sequence (P35561 whole entry, looked up): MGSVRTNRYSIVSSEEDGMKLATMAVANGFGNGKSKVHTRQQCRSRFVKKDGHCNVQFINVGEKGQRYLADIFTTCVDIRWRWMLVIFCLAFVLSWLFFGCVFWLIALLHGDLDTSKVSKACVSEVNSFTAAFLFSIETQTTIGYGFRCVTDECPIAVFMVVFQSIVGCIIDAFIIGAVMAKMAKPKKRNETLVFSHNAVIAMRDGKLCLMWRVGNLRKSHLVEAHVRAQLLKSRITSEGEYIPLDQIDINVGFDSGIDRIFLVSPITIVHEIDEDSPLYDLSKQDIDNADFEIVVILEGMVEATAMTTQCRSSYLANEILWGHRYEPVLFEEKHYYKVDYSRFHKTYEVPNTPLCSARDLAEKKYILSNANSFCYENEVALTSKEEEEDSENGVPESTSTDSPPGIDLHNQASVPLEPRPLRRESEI
HEK293 Tl ctr: second check of KCNK9 modulator effects in non-induced HEK293 cells; shares compounds with KCNK9 block; FluxOR thallium flux; inhibition, % at 10 µM; 4,900 tested, 40% active; AID 492997;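 active = thallium signal drop beyond 5 SD of the untreated control mean, on both duplicate plates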;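 note: plate controls were buffer only IC0 wells for no effect and SID17386958 at its maximal inhibitory level for full effect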
The depositor's hits bear a star; i = inactive; / = no result given. Sampled rows, rich in hits. Any-hit rate of the full collection: about 3.1%.

SMILES | KCNQ1 act | hERG rescue | KCNK3 inh | KCNK9 block | KCNQ1 block | KCNK9 block conf | Kir2-1 spec | HEK293 Tl ctr
CCOC(=O)[C@@H]1[C@H]2COc3ccc(Br)cc3[C@@H]2N2C(=O)N(c3ccccc3)C(=O)[C@@]12C | i | -3 | i | -9* | i | 52%* | i | 30%*
CCOc1ccc(S(=O)(=O)Nc2cc(C)ccn2)c2ccccc12 | i | -15 | i | i | i | i | i | i
CCc1nc(N2CCC(C)CC2)c2oc3ccccc3c2n1 | i | -11 | i | -14* | i | 46%* | i | 36%*
Cc1ccc(CO/N=C\Cc2snc(Sc3ncc(C(F)(F)F)cc3Cl)c2C#N)cc1 | i | -12 | i | i | i | i | i | i
CCc1nnc(NC(=O)CSc2nnc(-c3ccccc3OC)n2-c2ccccc2)s1 | i | -16 | i | -17* | i | 68%* | i | 32%*
COc1cc(C(CC(=O)Nc2ccc(C)cn2)N2Cc3ccccc3C2=O)cc(OC)c1OC (stereo unspecified) | i | -6 | i | i | i | / | / | /
CCN1C(=O)/C(=C\c2cn(-c3ccccc3)nc2-c2cccnc2)SC1=S | i | -10 | i | i | i | / | / | /
COc1cccc(C(=O)Nc2c(F)c(F)c(F)c(F)c2F)c1 | i | -11 | i | i | i | / | / | /
N#CC1(Cc2ccc([N+](=O)[O-])cc2)c2ccccc2C=CN1C(=O)c1ccccc1 (stereo unspecified) | i | -4 | i | -12* | i | 32%* | i | 34%*
O=[N+]([O-])c1ccc(S(=O)(=O)c2cccc(C(F)(F)F)c2)nc1 | i | -15 | i | i | i | / | / | /
CCCOc1ccc(-c2c(C(=O)N/N=C/c3ccc(C)cc3)nnn2-c2nonc2N)cc1 | i | -7 | i | i | i | / | / | /
O=C(c1ccc(-c2ccccc2Cl)o1)N1CCC1 | / | / | i | / | / | / | / | /
O=C(Nc1cccc(Cl)c1)N1CCN(C2c3ccccc3-c3ccccc32)CC1 | i | -7 | i | i | i | / | / | /
C[C@@H](C(=O)NCc1ccccc1)[C@H]1C[C@]1(C)[C@H](NC(=O)OCc1ccccc1)c1ccccc1 | i | -8 | i | -9.2* | i | 49%* | i | i
CC1CCCCC12NC(=O)N(CC(=O)c1ccc3c(c1)OCO3)C2=O (stereo unspecified) | i | -5 | i | i | i | / | / | /
CCC(=O)Nc1cccc(C2=NOC3(C2)C[C@@H](C(N)=O)N(C(=O)CC)C3)c1 (stereo partly specified) | i | -12 | i | i | i | / | / | /
CCOC(=O)c1c(C)oc2ccc(NS(=O)(=O)c3ccc4c5c(cccc35)C(=O)N4)cc12 | i | -11 | i | -10* | i | 36%* | i | i
CC(/C=C1\SC(=S)N(C(C(=O)O)c2ccccc2)C1=O)=C\c1ccccc1 (stereo unspecified) | i | -19 | i | i | i | i | i | i
CN1CCN(S(=O)(=O)c2ccc3c(c2)NC(=O)CS3)CC1 | i | -1 | i | i | i | / | / | /
Cc1ccccc1C1CCCN(Cc2nc(C3CC3)no2)C1 (stereo unspecified) | i | -7 | i | i | i | i | i | i
CCOC(=O)[C@@H]1[C@H]2COc3ccc(Br)cc3[C@H]2N2C(=O)N(c3ccc(Br)cc3)C(=O)[C@]12C | i | -10 | i | -16* | i | 70%* | i | 28%*
CCC(C)(C)NC(=O)C(c1ccc(C)cc1)N(CC1CCCO1)C(=O)c1csnn1 (stereo unspecified) | i | -2 | i | i | i | / | / | /
CC(C)NC1(C(N)=O)CCNCC1 | / | / | i | / | / | / | / | /
CCN(CC)CCOc1ccc(/C(=C(/Cl)c2ccccc2)c2ccccc2)cc1 | i | -32 | i | i | 8* | i | i | i
O=C(O)c1cc(-c2ccc(-c3ccc(F)cc3)o2)nc2ccccc12 | i | -2 | i | i | i | / | / | /
COc1ccc(Cl)cc1NC(=O)C(C)N(C)Cc1cccc(Cl)c1Cl (stereo unspecified) | i | -8 | i | -13* | i | 76%* | i | 52%*
CSCCC(NS(=O)(=O)c1ccc(C)cc1)C(=O)N1CCN(C(c2ccccc2)c2ccccc2)CC1 (stereo unspecified) | i | -14 | i | -9.4* | i | 35%* | i | 32%*
